≈ marks a conversion by molar mass, not a printed value. Calls of active or inactive are those of the source. No cut-off for these calls is given here. Where a SMILES comes first, the peptide text is derived from it. Bridges are numbered along the chain shown (N, C = ends). [ ]: non-standard residue; d: D form. The star is where a group is joined. X1 = CC[C@H](C)CCCCC(=O)*; Dab = NCC[C@H](N)C(=O)O
Tests used:
Staphylococcus aureus [1] = assay: Antibacterial activity against Staphylococcus aureus ATCC 29213 assessed as inhibition of growth measured after 24 hrs by CLSI based broth microdilution method; format: functional
Escherichia coli [2] = assay: Antibacterial activity against Escherichia coli ATCC 25922 assessed as inhibition of growth measured after 24 hrs by CLSI based broth microdilution method; format: functional
Escherichia coli [3] = assay: Induction of morphological changes in Escherichia coli ATCC 25922 assessed as deformed, pitted and shriveled surface at MIC incubated for 12 hrs by scanning electron microscopy; format: functional, organism-based
Method in brief: (§1)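 Cells treated with 1× MIC compound or PBS, then washed three times in PBS. Pellets were fixed in 2.5% glutaraldehyde for 2 h, dehydrated through an ethanol series, critical-point dried and gold-coated. Imaging was by SEM at 3 kV.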

Cell membrane [4] = assay: Induction of membrane disruption in Escherichia coli ATCC 25922 at 1 to 4 x MIC measured within 20 min by Ethidium bromide based fluorescence assay; format: functional, subcellular
Method in brief: (§2)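 Log-phase cells washed and resuspended in PBS at about 10^8 CFU/mL. Ethidium bromide ([…], stated as final) and compound at various concentrations were added. Fluorescence (ex 540, em 590 nm) was read every 20 min for 80 min against a solvent control.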

Cell membrane [5] = assay: Induction of membrane disruption in Staphylococcus aureus ATCC 29213 at 1 to 4 x MIC measured within 20 min by Ethidium bromide based fluorescence assay; format: functional, subcellular; method in brief: as §2
Escherichia coli [6] = assay: Induction of morphological changes in Escherichia coli ATCC 25922 assessed as damaged cells at MIC incubated for 12 hrs by Transmission electron microscopy; format: functional, organism-based
Method in brief: (§3)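 Cells treated with 1× MIC compound or PBS, then washed three times in PBS. Pellets were fixed in 2.5% glutaraldehyde and then 1% osmium tetroxide, 2 h each, and examined by TEM.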

Cell membrane [7] = assay: Induction of cell membrane damage in Staphylococcus aureus ATCC 29213 assessed as fluorescence emission at MIC after 1 hr by propidium iodide staining based transmission electron microscopy (Rvb= 1.53%); format: functional, subcellular; conditions: in the assay text read “flow cytometry” for “transmission electron microscopy”
Method in brief: (§4)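 Log-phase bacteria diluted in PBS to about 10^9 CFU/mL and exposed to 1× MIC compound at 37 °C for 1 h. Cells were washed and stained with 60 µM propidium iodide in the dark for 15 min, then read at once by flow cytometry. The percentage of PI-stained cells was reported against an untreated control.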

Staphylococcus aureus [8] = assay: Induction of morphological changes in Staphylococcus aureus ATCC 29213 assessed as damaged cells at MIC incubated for 12 hrs by Transmission electron microscopy; format: functional, organism-based; method in brief: as §3
Cell membrane [9] = assay: Induction of cell membrane damage in Escherichia coli ATCC 25922 assessed as fluorescence emission at MIC after 1 hr by propidium iodide staining based transmission electron microscopy (reference value: 4.34%); format: functional, subcellular; conditions: in the assay text read “flow cytometry” for “transmission electron microscopy”; method in brief: as §4
Staphylococcus aureus [10] = assay: Antibacterial activity against Staphylococcus aureus ATCC 29213 assessed as bacterial growth inhibition at 1 to 2 times of MIC concentration measured at logarithmic phase 6 th hr of bacterial cycle; format: functional; conditions: time 6 hrs
Method in brief: (§5)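 Bacteria grown in Mueller Hinton broth with compound at several MIC multiples, shaken at 220 rpm and 37 °C for 24 h. Growth was recorded every 2 h over the 24 h. The solvent control was 1% DMSO under the same conditions.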

Cell membrane [11] = assay: Induction of membrane depolarization in Escherichia coli ATCC 25922 assessed as increased the fluorescence intensity at 1 to 2 times of MIC incubated for 80 min by [DiSC3(5)] probe based fluorescence assay; format: functional, subcellular
Method in brief: (§6)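 Log-phase cells at 10^7 CFU/mL in PBS with 0.4 µM DiSC3(5) and 0.1 M KCl, kept in the dark. […] Fluorescence (ex 622, em 670 nm) was recorded continuously for 80 min.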

Staphylococcus aureus [12] = assay: Antibacterial activity against Staphylococcus aureus ATCC 29213 assessed as bacterial growth inhibition at 0.5 times of MIC concentration measured at logarithmic phase 6 th hr of bacterial cycle; format: functional, organism-based; conditions: time 24.0 hrs; method in brief: as §5
Staphylococcus aureus [13] = assay: Antibacterial activity against Staphylococcus aureus ATCC 29213 infected in mouse C57BL/6 bacterimia model assessed as reduction in number of viable pathogens in peritoneal cavity at 12 mg/kg, ip treated 1 hr after infection measured after 24 hrs; format: functional, organism-based
Method in brief: (§7)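 Male C57BL/6 mice (20 ± 2 g, 7 per group) got an ip injection of 200 µL mid-log S. aureus in sterile saline (about 10^9 CFU per 20 g). Compound was given ip 1 h later. Controls were 0.9% saline and polymyxin B 12 mg/kg. After 24 h, peritoneal lavage (2 mL PBS) was serially diluted 10-fold onto TSA and incubated 18-24 h at 37 °C. CFU were counted.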

Escherichia coli [14] = assay: Antibacterial activity against Escherichia coli ATCC 25922 assessed as bacterial growth inhibition at 1 to 2 times of MIC concentration measured at logarithmic phase 6 th hr of bacterial cycle; format: functional; conditions: time 6 hrs; method in brief: as §5
Cell membrane [15] = assay: Induction of membrane depolarization in Staphylococcus aureus ATCC 29213 assessed as increased the fluorescence intensity at 1 to 2 times of MIC incubated for 80 min by [DiSC3(5)] probe based fluorescence assay; format: functional, subcellular; method in brief: as §6
[16] = Toxicity in rabbit red blood cells assessed as hemolysis at 3 to 22.5 ug/ml incubated for 1 hr relative to control; format: cell-based, Oryctolagus cuniculus, Erythrocyte; conditions: at 3 to 22.5 µg/mL, dose 3-22.5 µg/ml, read-out: Activity
Method in brief: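 Washed rabbit erythrocytes at 2% in PBS were mixed with compound at final 3 to 22.5 µg/mL for 1 h at room temperature. After centrifugation at 1500 rpm for 10 min, supernatant absorbance was read at 450 nm. Hemolysis % = (A − A_PBS)/(A_Triton − A_PBS) × 100, with 0.5% Triton X-100 as the positive control. Run in triplicate.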

Escherichia coli [17] = assay: Antibacterial activity against Escherichia coli ATCC 25922 assessed as bacterial growth inhibition at 0.5 times of MIC concentration measured at logarithmic phase 6 th hr of bacterial cycle; format: functional, organism-based; conditions: time 24.0 hrs; method in brief: as §5
Staphylococcus aureus [18] = assay: Antibacterial activity against Staphylococcus aureus ATCC 29213 infected in mouse C57BL/6 bacterimia model assessed as reduction in number of viable pathogens in peritoneal cavity at 24 mg/kg, ip treated 1 hr after infection measured after 24 hrs; format: functional, organism-based; method in brief: as §7
Staphylococcus aureus [19] = assay: Induction of morphological changes in Staphylococcus aureus ATCC 29213 assessed as deformed, pitted and shriveled surface at MIC incubated for 12 hrs by scanning electron microscopy; format: functional, organism-based; method in brief: as §1

Row | SMILES | MIC (Staphylococcus aureus [1]) | MIC (Escherichia coli [2]) | other results
1 | CCNc1nccc(NCc2ccc(-c3ccccc3)s2)n1 | > 32 µg/mL | 16 µg/mL (≈ 51.5 µM) | 
2 | CN[C@H](CC(C)C)C(=O)N[C@H]1C(=O)N[C@@H](CC(N)=O)C(=O)N[C@H]2C(=O)N[C@H]3C(=O)N[C@H](C(=O)N[C@H](C(=O)O)c4cc(O)cc(O)c4-c4cc3ccc4O)[C@H](O)c3ccc(c(Cl)c3)Oc3cc2cc(c3O[C@@H]2O[C@H](CO)[C@@H](O)[C@H](O)[C@H]2O[C@H]2C[C@](C)(N)[C@H](O)[C@H](C)O2)Oc2ccc(cc2Cl)[C@H]1O [VANCOMYCIN] |  | 1 µg/mL (≈ 0.69 µM) | 
3 | CC(C)CNc1nccc(NCc2csc(-c3ccccc3)n2)n1 | > 32 µg/mL | > 32 µg/mL | 
4 | Clc1nccc(NCc2csc(-c3ccccc3)n2)n1 | > 32 µg/mL | > 32 µg/mL | 
5 | CCCCNc1nccc(NCc2ccc(-c3ccccc3)s2)n1 | 4 µg/mL (≈ 11.8 µM) | > 32 µg/mL | 
6 | CC(C)CNc1nccc(NCc2ccc(-c3ccc(OCc4ccccc4)cc3)s2)n1 | 8 µg/mL (≈ 18 µM) | 8 µg/mL (≈ 18 µM) | 
7 | CC(C)CNc1nccc(NCc2ccc(-c3ccccc3Br)s2)n1 | 8 µg/mL (≈ 19.2 µM) | 4 µg/mL (≈ 9.58 µM) | 
8 | CCCCN(CCCC)c1nccc(NCc2ccc(-c3ccccc3)s2)n1 | > 32 µg/mL | > 32 µg/mL | 
9 | c1ccc(-c2ccc(CNc3ccnc(N4CCCC4)n3)s2)cc1 | 8 µg/mL (≈ 23.8 µM) | 8 µg/mL (≈ 23.8 µM) | 
10 | CC(C)CNc1nccc(NCc2ccc(-c3cccc(Br)c3)s2)n1 | 3 µg/mL (≈ 7.19 µM) | 2 µg/mL (≈ 4.79 µM) | Activity (Escherichia coli [3]): Active; Activity (Cell membrane [4]): Active; Activity (Cell membrane [5]): Active; Activity (Escherichia coli [6]): Active; Activity (Cell membrane [7]): 58.5%; Activity (Staphylococcus aureus [8]): Active; Activity (Cell membrane [9]): 77.2%; inhibition (INH) (Staphylococcus aureus [10]): 100%; Activity (Cell membrane [11]): Active; Activity (Staphylococcus aureus [12]): Active; Activity (Staphylococcus aureus [13]): Active; inhibition (INH) (Escherichia coli [14]): 100%; Activity (Cell membrane [15]): Active; hemolysis at 1 h [16]: < 20%; Activity (Escherichia coli [17]): Active; Activity (Staphylococcus aureus [18]): Active; Activity (Staphylococcus aureus [19]): Active
11 | CC(C)CNc1nccc(NCc2ccc(-c3ccc(Br)cc3)s2)n1 | 4 µg/mL (≈ 9.58 µM) | 2 µg/mL (≈ 4.79 µM) | 
12 | c1ccc(-c2ccc(CNc3ccnc(N4CCNCC4)n3)s2)cc1 | > 32 µg/mL | > 32 µg/mL | 
13 | CC(C)CNc1nccc(NCc2ccc(-c3ccc(F)cc3)s2)n1 | 8 µg/mL (≈ 22.4 µM) | > 32 µg/mL | 
14 | CC(C)CNc1nccc(NCc2ccc(-c3ccc(C(C)(C)C)cc3)s2)n1 | 8 µg/mL (≈ 20.3 µM) | 2 µg/mL (≈ 5.07 µM) | 
15 | CCCN(CCC)c1nccc(NCc2ccc(-c3ccccc3)s2)n1 | > 32 µg/mL | 8 µg/mL (≈ 21.8 µM) | 
16 | CC(C)Nc1nccc(NCc2ccc(-c3ccccc3)s2)n1 | > 32 µg/mL | > 32 µg/mL | 
17 | CC(C)CN(CC(C)C)c1nccc(NCc2ccc(-c3ccccc3)s2)n1 | > 32 µg/mL | > 32 µg/mL | 
18 | CC(C)CNc1nccc(NCc2ccc(-c3ccccc3)s2)n1 | 8 µg/mL (≈ 23.6 µM) | 8 µg/mL (≈ 23.6 µM) | 
19 | CC[C@H](C)CCCCC(=O)N[C@@H](CCN)C(=O)N[C@H](C(=O)N[C@@H](CCN)C(=O)N[C@H]1CCNC(=O)[C@H]([C@@H](C)O)NC(=O)[C@H](CCN)NC(=O)[C@H](CCN)NC(=O)[C@H](CC(C)C)NC(=O)[C@@H](Cc2ccccc2)NC(=O)[C@H](CCN)NC1=O)[C@@H](C)O (X1-[Dab]T[Dab][Dab][Dab][dF]L[Dab][Dab]T; lactam 4-C) | 512 µg/mL (≈ 425 µM) | 32 µg/mL (≈ 26.6 µM) | 
20 | COc1ccc(-c2ccc(CNc3ccnc(NCC(C)C)n3)s2)cc1 | 4 µg/mL (≈ 10.9 µM) | 4 µg/mL (≈ 10.9 µM) | 
21 | CCCNc1nccc(NCc2ccc(-c3ccccc3)s2)n1 | 16 µg/mL (≈ 49.3 µM) | 8 µg/mL (≈ 24.7 µM) | 
22 | c1ccc(-c2ccc(CNc3ccnc(N4CCOCC4)n3)s2)cc1 | > 32 µg/mL | > 32 µg/mL | 
23 | CC(C)CNc1nccc(NCc2ccc(-c3ccc(Cl)cc3)s2)n1 | 8 µg/mL (≈ 21.5 µM) | 8 µg/mL (≈ 21.5 µM) | 
24 | O=C(N[C@H](CO)[C@H](O)c1ccc([N+](=O)[O-])cc1)C(Cl)Cl [CHLORAMPHENICOL] | 8 µg/mL (≈ 24.8 µM) | 8 µg/mL (≈ 24.8 µM) | 
